According to the EternaBench riboswitch data:

Test system: MS2 coat protein
Test: apparent Kd, MS2 coat protein; higher = weaker binding; RNA-MaP array; FMN 200 µM where present
Method in brief: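 Stalled E. coli RNA polymerase produced the designs on Illumina sequencing-chip clusters. SNAP-549-labelled MS2 coat protein was added from 0.7 or 1.5 nM, doubling to 3 µM, without and then with constant ligand, in 100 mM Tris-HCl pH 7.5, 80 mM KCl, 4 mM MgCl2, BSA, DTT, yeast tRNA and Tween-20. The apparent Kd is the median of filtered per-cluster fits of green signal normalised to red-channel RNA signal and control-cluster median Fmax.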

[1] = designed as: OFF switch for flavin mononucleotide, no ligand
[2] = ligand present: flavin mononucleotide, designed as: OFF switch for flavin mononucleotide
[3] = designed as: ON switch for flavin mononucleotide, no ligand
[4] = ligand present: flavin mononucleotide, designed as: ON switch for flavin mononucleotide

Sequence | apparent Kd [1] | apparent Kd [2] | apparent Kd [3] | apparent Kd [4]
GGUACUCAAAGAGUACCAAUACGAACAUGAGGAUCACCCAUGUAGGAUAUGAAAACGCCGGAGUAGCAGAAGGACAUGUGCCUA | 11.4 nM | 11.1 nM |  | 
GCUACGUCAGGAUAUCUGAUGUCUAACUUCGGUUAGACAUCAGAGAAGGGACAUGAGGAUCACCCAUGUAGCAG | 114 nM | 112 nM |  | 
UAUGGUAAAGUCAGGAUAUACGUACAUAAUUCUAGGUAGAAGGGACAUGAGGAUCACCCAUGUAUGGUAGUGUU | 73 nM | 84 nM |  | 
AAGAAGUCAGGAUAUGCUGCUCGUCACUUGCGUGAUGAGUAGCAGAAGGGACAUGAGGAUCACCCAUGUAAAGU | 51.6 nM | 79.7 nM |  | 
AUGGUACAUGAGGAUCACCCAUGUUAGGAUAUCGCGUGAUCUAAAACUAAGAGACACACGAGAAGGGACGACAU | 176 nM | 104 nM |  | 
CACUCGUGUCUAGGAUAUGAGUGACAAGCGCGAGAUUUUCUCGCCGCUAGCUCAGAAGGAGACAUGAGGAUCACCCAUGUAAGG | 59.7 nM | 12.5 nM |  | 
UCACGGAGCCUAGGAUAUACAUGAGGAUCACCCAUGUAUUGACGUUAGUGCUGGACUGAUUUGCUGUAGAAGGAGGUCACUGAG | 16.6 nM | 18.3 nM |  | 
AAGAAAUGGGAGUGAUCUGGUUCCGAGGAUAUAGGCAUCGGUACAUGAGGAUCACCCAUGUCCGACUAGAAGGCGGACGGGUCC |  |  | 34.1 nM | 8.76 nM
CCUAUGUGAGGAUAUAGCCACAUUACGAAUAAGUAGUGUGGCUAGAAGGUACAUGAGGAUCACCCAUGUAUGGG | 167 nM | 84.1 nM |  | 
UCUUAUUGCAAGGAUAUGCAAUUUAUUUUUUAUGCAGAAGGUGCAACAUGAGGAUCACCCAUGUUUCCGGGCAU | 13.8 nM | 18.6 nM |  | 
ACAAGCUCACAUGAGGAUCACCCAUGUGGUCGCUAAUAUACCAGAAGGGUGGGUCCUAAUGAUGUACAGGAUAUGGAGUAGGCG |  |  | 196 nM | 62 nM
GGAGCCGGCACCGAGGAUAUUCAUAUUAAAACAUGAGGAUCACCCAUGUAGGCCAGAAGGCCUUGGGAGAAGGCGGACCGGCUCG |  |  | 654 nM | 31.1 nM
UUGGACGUCGUAGGAUAUGUAGGAUAUUCCUACAUGAGGAUCACCCAUGUUUACAUGGAAGAAGGACAGAAGGACGAUGUCCAU |  |  | 1320 nM | 14.5 nM
AAAACAUGAGGAUCACCCAUGUAAAGAUCGGUUGAUGAAAGUGAGGAUAUACAAAAUUUUAUGGAGUAGAAGGCACUGGGUACA |  |  | 44.6 nM | 40.9 nM
AAUUGACACGUAGGAUAUCGAUCUAUAUUAACACGAGAAGGACGUACAUGAGGAUCACCCAUGUUUAAUGGAGUAGAUAAGUUG | 112 nM | 257 nM |  | 
UGAUAGGACAGAGGAUAUACGUGCUAGAGAUACUAGCAAAAUUUCCUCACAUGAGGAUCACCCAUGUAGAAGGCUGUCCUAUCG | 17.6 nM | 453 nM |  | 
UUGGUACAAGGAUAUACAUGAGGAUCACCCAUGUUUGGCAUCGCGCGUAUCUCUUCAGGUAGAAGGUGUGUUGA | 22.3 nM | 26.5 nM |  | 
UUGGACGUCGUAGGAUAUGUCGGAUAUUCCUACAUGAGGAUCACCCAUGUUGACAUGGAAGAAGGACAGAAGGACGAUGUCCAU |  |  | 4.52 nM | 3.87 nM
GGAAAACAUGAGGAUCACCCAUGUGAGGAUAUCGAUGUCCACCCUCCCGUGCGGGACUCGAGAAGGCACUUGGA | 50.9 nM | 56.4 nM |  | 
AAUUAUUUUUGAGGAUAUCGUGGUGAAACACCACGAGAAGGCGAGAUACACAUGAGGAUCACCCAUGUGAGCCUGAUGCUUAUG | 16.1 nM | 14.4 nM |  | 
GGUUAUAUAACAUGAGGAUCACCCAUGUGAGUGGUCCGAAUAUAGGAUAUCCACACGAGAAGUGUGGAGAAGGAUAAUUUAUUA | 40.7 nM | 206 nM |  | 
AAAAAACAUGAGGAUCACCCAUGUGAGGAUAUCGGAAAAGGAAAAAAAAAAAAGAAGACGAGAAGGCACAAAGA | 48.4 nM | 60.4 nM |  | 
AAAUUUAACGAAGGAUAUACUAACAUGAGGAUCACCCAUGUGUGUUUCGUGUUACUGAAAUUCGGGUAGAAGGUCGUAUACAUA | 80.4 nM | 33.7 nM |  | 
ACUACAUGAGGAUCACCCAUGUGAAUAAUAAAAGUAACAAGCAGAAGGUGACCUCGUCUCCUGGUCAAGGAUAUGCAAGAAAGA |  |  | 267 nM | 33.7 nM
UCGUGAAGGACAGGAUAUGGACAUGAGGAUCACCCAUGUACAUGGGAAUGUAUACUGAAUUUGUACUAGAAGGGUUACAUAAAU | 29.9 nM | 20.6 nM |  | 
CUGGGCGGUUUGCCCACACUGUCACAGGAUAUGCCCAAAACAUGAGGAUCACCCAUGUCAAAUACGCAGAAGGGUGAUCGGAAC |  |  | 107 nM | 62.5 nM
CUUGUGUGAGGAUAUCAGUAGUAGUACGAUAGUAUUACUGCUGAGAAGGCACAUGAGGAUCACCCAUGUUCUUC | 28.1 nM | 24.1 nM |  | 
UUUUCCGGGCAGAAGGGUCCUCACAUGAGGAUCACCCAUGUAAACGCGGAUAGGAUAUGCCACUGGGCUCGAUAAGAGUGGUUC |  |  | 409 nM | 160 nM

Sequence | apparent Kd [1] | apparent Kd [2] | apparent Kd [3] | apparent Kd [4]
UGUUGUAUUACAGGAUAUCUAGUAUUUUCAUUUAGAGAAGGGUAUUCACAUGAGGAUCACCCAUGUAUAUACGAGGAAGUUGUG |  |  | 43.7 nM | 45.4 nM
AUUUCGACCACAGGAUAUGUUUGACCGAUACUUACAGAAGGGUGGUCCACGCGCACAAGCACAUGAGGAUCACCCAUGUAACGA |  |  | 20.1 nM | 60.7 nM
AUUGGGACAUGAGGAUCACCCAUGUACGCAGUGGGUAGAUCACAGGAUAUGCGAAGUGUGUGAGAGCAGAAGGGUGAGUACUUA |  |  | 343 nM | 59.5 nM
AGUGUGUGGCAGGAUAUUCUGGUCGUGAGUCGGGAAGAAGGGUCUACAUGAGGAUCACCCAUGUGAGCGGUUGA | 99.4 nM | 258 nM |  | 
AAAAAACAUGAGGAUCACCCAUGUAAAAAAAACACAGGAUAUCCCUUUUUUAAAAAAAAAGGAGAAGGGUGAAAAA |  |  | 41.6 nM | 32.9 nM
CGGGAGGAAGGAUAUACACGGCCUCCUAGAAUAAAUCCUGGACAUGAGGAUCACCCAUGUAGAAGGUCCACCGA | 18.9 nM | 24.4 nM |  | 
GUAGAGUAAGGAUAUGCUGAAUAGGAUAGAAUGGUUAGAAAGCAGAAGGUACAUGAGGAUCACCCAUGUAAUGU | 23.2 nM | 21.2 nM |  | 
UUAUUGGGACAGAAGGGCAUUUACAUGAGGAUCACCCAUGUGUAUAGUUGCAGGAUAUGUAUUACAUGUGAAUCAUCAAAGUGC |  |  | 75.5 nM | 25.5 nM
GGACGUCACAUUAACAUGAGGAUCACCCAUGUCAAAAGACAUGAGGAUAUGCAUCCUAAUUGGAUGCAGAAGGCAUGGACGUCC |  |  | 449 nM | 35 nM
AAGAAACAUGAGGAUCACCCAUGUCAGGAUAUGCAAGACUGACGAAAGUCAGUCAAAAGCAGAAGGGACUAGAA | 57.2 nM | 76.6 nM |  | 
UCCAGGCGAGGAUAUACAAAGAUUUUUUCGUUUUGUCUCGAACAUGAGGAUCACCCAUGUAGAAGGUGCUGCUG | 57.5 nM | 52.9 nM |  | 
GUCAGCUCGUGAGGAUAUGCAUCACUGCUUCGGCAGUGUAUUAAGAUCACAUGAGGAUCACCCAUGUAGAAGGCACGAGCUGAU | 7.3 nM | 41.7 nM |  | 
GGAUAGGACAGAGGAUAUACGUCCUAGAGAUACUAGCAAAAUUUCCUCACAUGAGGAUCACCCAUGUAGAAGGCUGUCCUAUCG | 12.6 nM | 141 nM |  | 
AUUAACUACAUAGGAUAUUGAUACAUGAGGAUCACCCAUGUCACCCAUGUUUAUUUAUCAAUUGACAAGAAGGAUGUGGUUACA |  |  | 69.8 nM | 46.5 nM
GUGCCAUAUGAGAAGGCGAUCAUGAAACAUGAUCGAGGAUAUCAUGAAAACAUGAGGAUCACCCAUGUAUGGGUAUUAAGGUAC |  |  | 64.3 nM | 28.9 nM
UGUCGGAGCAGAGGAUAUUACAUGAGGAUCACCCAUGUAUGAACCAAUAGCUGGAAACAGCAAUAUAAGAAGGCUGCUCCGACA | 5.59 nM | 5.48 nM |  | 
UGUCCAUAGCAGAAGGACAUGAAUACAUGAGAAAACAUGAGGAUCACCCAUGUAGGAUAUGCUAUGGACUAAGAGCGAAAGCUC | 12.2 nM | 91.9 nM |  | 
UUUGUGUAAGGAUAUCACUACCGGGUCCGGACGCCCGCAGAUGAGAAGGUACAUGAGGAUCACCCAUGUCCCUA | 19.7 nM | 26.4 nM |  | 
AUUUAAAUGUCAGGAUAUGGUAGAUUAUUCUUAUCAGAAGGGAUAAUUAUACUCAAGUACAUGAGGAUCACCCAUGUUAAAUCA |  |  | 10.3 nM | 10.3 nM
GAGGUGUUAGGAUAUCGGAGAUGGAGAAGAACGGGAAGAGGCGAGAAGGAACAUGAGGAUCACCCAUGUAGGUG | 433 nM | 329 nM |  | 
UAUCUAUUUAUGGGAUUAGAAUAUGAGGAUAUCAUUUAUUUAUACAUGAGGAUCACCCAUGUUUCUGAGAAGGCAUAUUUAAUA |  |  | 20.3 nM | 6.73 nM
CUAUUGCGAGGAUAUGAUUUAAAUAACAUGAGGAUCACCCAUGUUUUUACGUUGUUAUGUUCAGAAGGCGUAUUGU | 40.1 nM | 26.3 nM |  | 
AUAAAUAAGGCGCACAUGAGGAUCACCCAUGUACGGACUAGCAAGGAUAUCAGCGUCGGGUGCAAUGAGAAGGUGUGUGUCAAG |  |  | 45.1 nM | 74.4 nM
AAAAGUCCUGAGGAUAUCGAAACUCCAUUAGGACGAGAAGGCGGGACAUGAGGAUCACCCAUGUGGGCGAGCUC | 232 nM | 475 nM |  | 
AUGCCGUGCAGAGCGCGACGGCGAACAUGAGGAUCACCCAUGUAGGAUAUACUACACAAAGUGUAGUAGAAGGACGUGCAACAC | 25.5 nM | 34.7 nM |  | 
GCCCUCCCUGAGGAUAUUAUCUGGUUCGAUUGAUAAGAAGGCAGUACAUGAGGAUCACCCAUGUGGUUCGUUUG | 108 nM | 285 nM |  | 
GCCCUUUCUGAGGAUAUUAUCUGGUUCGAUUGAUAAGAAGGCAGUACAUGAGGAUCACCCAUGUGGUUCGUUUG | 99.6 nM | 242 nM |  | 
